# Several values for one entry are separate records, joined by “and”; a condition that tells them apart may be missing. Identical values can stand only once.
# Test system: U2OS
# Assay: Multiplex assay against U2OS
# Type: toxicity, cell-based
# Details: human
# Outline: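 Per cents of healthy-nucleus cells form the tubulin, mitochondrial-mass and membrane-permeability phenotype values. Live cells were stained at seeding with Hoechst33342, BioTracker Green Microtubule Cytoskeleton Dye, MitoTracker Red and Annexin V Alexa Fluor 680. After compound addition they were imaged on a CQ1 microscope at 37°C and 5% CO2, and CellPathfinder machine-learning gating split them into Hoechst high-intensity objects or normal cells, normal cells into healthy, pyknosed or fragmented nuclei, and pyknosed cells into mitotic or apoptotic.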
# [1] = 12 h, 1 µM, compound concentration 1 uM, replicate 1
# [2] = 12 h, 1 µM, compound concentration 1 uM, replicate 2
# [3] = 12 h, 10 µM, compound concentration 10 uM, replicate 1
# [4] = 12 h, 10 µM, compound concentration 10 uM, replicate 2
# [5] = 24 h, 1 µM, compound concentration 1 uM, replicate 1
# [6] = 24 h, 1 µM, compound concentration 1 uM, replicate 2
# [7] = 24 h, 10 µM, compound concentration 10 uM, replicate 1
# [8] = 24 h, 10 µM, compound concentration 10 uM, replicate 2
# [9] = 48 h, 1 µM, compound concentration 1 uM, replicate 1
# [10] = 48 h, 1 µM, compound concentration 1 uM, replicate 2
# [11] = 48 h, 10 µM, compound concentration 10 uM, replicate 1
# [12] = 48 h, 10 µM, compound concentration 10 uM, replicate 2
smiles,measurement,setting,value
CNC[C@H](O)c1ccc(O)c(O)c1 [EPINEPHRINE],Population Apoptotic (%),[1],88%
same,Population Fragmented Nuclei (%),[1],35%
same,Population Healthy Nuclei (%),[1],56%
same,Population Hoechst High Intensity Objects (%),[1],2%
same,Population Membrane Permeable-Phenotype (%),[1],5%
same,Population Mitochondria Different-Phenotype (%),[1],1%
same,Population Mitotic Cells (%),[1],11%
same,Population Normal (%),[1],97%
same,Population Pyknosed Nuclei (%),[1],7%
same,Population Tubulin-Different-Phenotype (%),[1],2%
same,Total Cell Count,[1],229
same,Population Apoptotic (%),[2],80%
same,Population Fragmented Nuclei (%),[2],17%
same,Population Healthy Nuclei (%),[2],77%
same,Population Hoechst High Intensity Objects (%),[2],0%
same,Population Membrane Permeable-Phenotype (%),[2],7%
same,Population Mitochondria Different-Phenotype (%),[2],2%
same,Population Mitotic Cells (%),[2],20%
same,Population Normal (%),[2],100%
same,Population Pyknosed Nuclei (%),[2],5%
same,Population Tubulin-Different-Phenotype (%),[2],4%
same,Total Cell Count,[2],92
same,Population Apoptotic (%),[3],92%
same,Population Fragmented Nuclei (%),[3],41%
same,Population Healthy Nuclei (%),[3],45%
same,Population Hoechst High Intensity Objects (%),[3],6%
same,Population Membrane Permeable-Phenotype (%),[3],7%
same,Population Mitochondria Different-Phenotype (%),[3],1%
same,Population Mitotic Cells (%),[3],8%
same,Population Normal (%),[3],93%
same,Population Pyknosed Nuclei (%),[3],13%
same,Population Tubulin-Different-Phenotype (%),[3],4%
same,Total Cell Count,[3],199
same,Population Apoptotic (%),[4],86%
same,Population Fragmented Nuclei (%),[4],33%
same,Population Healthy Nuclei (%),[4],50%
same,Population Hoechst High Intensity Objects (%),[4],9%
same,Population Membrane Permeable-Phenotype (%),[4],6%
same,Population Mitochondria Different-Phenotype (%),[4],2%
same,Population Mitotic Cells (%),[4],13%
same,Population Normal (%),[4],90%
same,Population Pyknosed Nuclei (%),[4],15%
same,Population Tubulin-Different-Phenotype (%),[4],6%
same,Total Cell Count,[4],105
same,Population Apoptotic (%),[5],84%
same,Population Fragmented Nuclei (%),[5],28%
same,Population Healthy Nuclei (%),[5],64%
same,Population Hoechst High Intensity Objects (%),[5],2%
same,Population Membrane Permeable-Phenotype (%),[5],6%
same,Population Mitochondria Different-Phenotype (%),[5],1%
same,Population Mitotic Cells (%),[5],15%
same,Population Normal (%),[5],97%
same,Population Pyknosed Nuclei (%),[5],7%
same,Population Tubulin-Different-Phenotype (%),[5],2%
same,Total Cell Count,[5],278
same,Population Apoptotic (%),[6],75%
same,Population Fragmented Nuclei (%),[6],19%
same,Population Healthy Nuclei (%),[6],68%
same,Population Membrane Permeable-Phenotype (%),[6],7%
same,Population Mitochondria Different-Phenotype (%),[6],5%
same,Population Mitotic Cells (%),[6],25%
same,Population Pyknosed Nuclei (%),[6],11%
same,Population Tubulin-Different-Phenotype (%),[6],1%
same,Total Cell Count,[6],105
same,Population Apoptotic (%),[7],94%
same,Population Fragmented Nuclei (%),[7],39%
same,Population Healthy Nuclei (%),[7],50%
same,Population Hoechst High Intensity Objects (%),[7],9%
same,Population Membrane Permeable-Phenotype (%),[7],11%
same,Population Mitochondria Different-Phenotype (%),[7],5%
same,Population Mitotic Cells (%),[7],5%
same,Population Normal (%),[7],90%
same,Population Pyknosed Nuclei (%),[7],10%
same,Population Tubulin-Different-Phenotype (%),[7],6%
same,Total Cell Count,[7],195
same,Population Apoptotic (%),[8],100%
same,Population Fragmented Nuclei (%),[8],31%
same,Population Healthy Nuclei (%),[8],45%
same,Population Hoechst High Intensity Objects (%),[8],11%
same,Population Membrane Permeable-Phenotype (%),[8],2%
same,Population Mitochondria Different-Phenotype (%),[8],0%
same,Population Mitotic Cells (%),[8],0%
same,Population Normal (%),[8],88%
same,Population Pyknosed Nuclei (%),[8],22%
same,Population Tubulin-Different-Phenotype (%),[8],2%
same,Total Cell Count,[8],96
same,Population Apoptotic (%),[9],87%
same,Population Fragmented Nuclei (%),[9],24%
same,Population Healthy Nuclei (%),[9],66%
same,Population Hoechst High Intensity Objects (%),[9],0%
same,Population Membrane Permeable-Phenotype (%),[9],9%
same,Population Mitochondria Different-Phenotype (%),[9],5%
same,Population Mitotic Cells (%),[9],12%
same,Population Normal (%),[9],99%
same,Population Pyknosed Nuclei (%),[9],9%
same,Population Tubulin-Different-Phenotype (%),[9],4%
same,Total Cell Count,[9],333
same,Population Apoptotic (%),[10],92%
same,Population Fragmented Nuclei (%),[10],18%
same,Population Healthy Nuclei (%),[10],72%
same,Population Membrane Permeable-Phenotype (%),[10],4%
same,Population Mitochondria Different-Phenotype (%),[10],3%
same,Population Mitotic Cells (%),[10],7%
same,Population Tubulin-Different-Phenotype (%),[10],2%
same,Total Cell Count,[10],150
same,Population Apoptotic (%),[11],92%
same,Population Fragmented Nuclei (%),[11],41%
same,Population Healthy Nuclei (%),[11],44%
same,Population Hoechst High Intensity Objects (%),[11],10%
same,Population Membrane Permeable-Phenotype (%),[11],15%
same,Population Mitochondria Different-Phenotype (%),[11],8%
same,Population Mitotic Cells (%),[11],7%
same,Population Normal (%),[11],89%
same,Population Pyknosed Nuclei (%),[11],14%
same,Population Tubulin-Different-Phenotype (%),[11],10%
same,Total Cell Count,[11],215
same,Population Apoptotic (%),[12],94%
same,Population Fragmented Nuclei (%),[12],36%
same,Population Healthy Nuclei (%),[12],40%
same,Population Hoechst High Intensity Objects (%),[12],17%
same,Population Membrane Permeable-Phenotype (%),[12],24%
same,Population Mitochondria Different-Phenotype (%),[12],13%
same,Population Mitotic Cells (%),[12],5%
same,Population Normal (%),[12],82%
same,Population Pyknosed Nuclei (%),[12],23%
same,Population Tubulin-Different-Phenotype (%),[12],13%
same,Total Cell Count,[12],87
CC(=O)O[C@H]1C(=O)[C@@]2(C)[C@H]([C@H](OC(=O)c3ccccc3)[C@]3(O)C[C@H](OC(=O)[C@H](O)[C@@H](NC(=O)c4ccccc4)c4ccccc4)C(C)=C1C3(C)C)[C@]1(OC(C)=O)CO[C@@H]1C[C@@H]2O [PACLITAXEL],Population Apoptotic (%),[3],64% and 59%
same,Population Fragmented Nuclei (%),[3],28% and 29%
same,Population Healthy Nuclei (%),[3],46% and 43%
same,Population Hoechst High Intensity Objects (%),[3],8% and 3%
same,Population Membrane Permeable-Phenotype (%),[3],23% and 12%
same,Population Mitochondria Different-Phenotype (%),[3],25% and 38%
same,Population Mitotic Cells (%),[3],35% and 40%
same,Population Normal (%),[3],91% and 96%
same,Population Pyknosed Nuclei (%),[3],24% and 26%
same,Population Tubulin-Different-Phenotype (%),[3],16% and 7%
same,Total Cell Count,[3],200 and 236
same,Population Apoptotic (%),[4],71% and 72%
same,Population Fragmented Nuclei (%),[4],16% and 22%
same,Population Healthy Nuclei (%),[4],60% and 63%
same,Population Hoechst High Intensity Objects (%),[4],2%
same,Population Membrane Permeable-Phenotype (%),[4],10% and 4%
same,Population Mitochondria Different-Phenotype (%),[4],30% and 46%
same,Population Mitotic Cells (%),[4],28% and 27%
same,Population Normal (%),[4],97%
same,Population Pyknosed Nuclei (%),[4],23% and 14%
same,Population Tubulin-Different-Phenotype (%),[4],14% and 8%
same,Total Cell Count,[4],94 and 79
same,Population Apoptotic (%),[7],69% and 64%
same,Population Fragmented Nuclei (%),[7],33% and 27%
same,Population Healthy Nuclei (%),[7],36% and 49%
same,Population Hoechst High Intensity Objects (%),[7],4% and 5%
same,Population Membrane Permeable-Phenotype (%),[7],21% and 13%
same,Population Mitochondria Different-Phenotype (%),[7],44% and 34%
same,Population Mitotic Cells (%),[7],30% and 35%
same,Population Normal (%),[7],95% and 94%
same,Population Pyknosed Nuclei (%),[7],29% and 23%
same,Population Tubulin-Different-Phenotype (%),[7],13% and 12%
same,Total Cell Count,[7],198 and 233
same,Population Apoptotic (%),[8],58% and 85%
same,Population Fragmented Nuclei (%),[8],25%
same,Population Healthy Nuclei (%),[8],48% and 50%
same,Population Hoechst High Intensity Objects (%),[8],7%
same,Population Membrane Permeable-Phenotype (%),[8],15% and 9%
same,Population Mitochondria Different-Phenotype (%),[8],52%
same,Population Mitotic Cells (%),[8],41% and 15%
same,Population Normal (%),[8],92%
same,Population Pyknosed Nuclei (%),[8],26% and 24%
same,Population Tubulin-Different-Phenotype (%),[8],18% and 9%
same,Total Cell Count,[8],95 and 90
same,Population Apoptotic (%),[11],76% and 82%
same,Population Fragmented Nuclei (%),[11],35% and 39%
same,Population Healthy Nuclei (%),[11],30% and 25%
same,Population Hoechst High Intensity Objects (%),[11],12% and 13%
same,Population Membrane Permeable-Phenotype (%),[11],27% and 25%
same,Population Mitochondria Different-Phenotype (%),[11],29% and 25%
same,Population Mitotic Cells (%),[11],23% and 17%
same,Population Normal (%),[11],87% and 86%
same,Population Pyknosed Nuclei (%),[11],33% and 34%
same,Population Tubulin-Different-Phenotype (%),[11],16% and 14%
same,Total Cell Count,[11],203 and 246
same,Population Apoptotic (%),[12],70% and 91%
same,Population Fragmented Nuclei (%),[12],27% and 37%
same,Population Healthy Nuclei (%),[12],31% and 34%
same,Population Hoechst High Intensity Objects (%),[12],8% and 15%
same,Population Membrane Permeable-Phenotype (%),[12],14% and 6%
same,Population Mitochondria Different-Phenotype (%),[12],50% and 44%
same,Population Normal (%),[12],91% and 84%
same,Population Pyknosed Nuclei (%),[12],41% and 27%
same,Population Tubulin-Different-Phenotype (%),[12],25% and 13%
same,Total Cell Count,[12],98

# — ChEMBL document CHEMBL5058577, “EUbOPEN Chemogenomics Library 2 (Multiplex)” (2022)
